# Test system: not listed separately
# Assay: Metabolic stability in ICR/CD-1 mouse hepatocytes assessed as parent compound remaining incubated for 30 mins by LC-MS/MS analysis
# Assay type: ADME, cell-based, Hepatocyte
# Settings: read-out: Stabilty
# In short: (§1)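 Hepatocytes from male ICR/CD-1 mice, male Sprague-Dawley rats, or mixed human donors. Parent compound measured after 30 min incubation and normalised to the time-zero concentration.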
row,Structure (SMILES),remaining at 0.5 h [%]
1,CC#CCn1c(N2CCC[C@@H](N)C2)nc2c1c(=O)n(CCCN1CCN(c3noc(-c4ccccc4)n3)CC1)c(=O)n2C,24.2
2,CC#CCn1c(N2CCC[C@@H](N)C2)nc2c1c(=O)n(CCCN1CCC(n3cc(-c4ccccc4)nn3)CC1)c(=O)n2C,21
3,CC#CCn1c(N2CCC[C@@H](N)C2)nc2c1c(=O)n(CCCN1CCC(c3nc(-c4ccccc4)c[nH]3)CC1)c(=O)n2C,69.4

# Test system: not listed separately
# Assay: Metabolic stability in human hepatocytes assessed as parent compound remaining incubated for 30 mins by LC-MS/MS analysis
# Assay type: ADME, cell-based, Hepatocyte
# Settings: read-out: Stabilty
# In short: as §1
row,Structure (SMILES),remaining at 0.5 h [%]
1,CC#CCn1c(N2CCC[C@@H](N)C2)nc2c1c(=O)n(CCCN1CCN(c3noc(-c4ccccc4)n3)CC1)c(=O)n2C,82
2,CC#CCn1c(N2CCC[C@@H](N)C2)nc2c1c(=O)n(CCCN1CCC(n3cc(-c4ccccc4)nn3)CC1)c(=O)n2C,68.1
3,CC#CCn1c(N2CCC[C@@H](N)C2)nc2c1c(=O)n(CCCN1CCC(c3nc(-c4ccccc4)c[nH]3)CC1)c(=O)n2C,84

# Target: T1, Glucose-dependent insulinotropic receptor (Homo sapiens) (UniProt Q8TDV5)
# T1 sequence (whole entry): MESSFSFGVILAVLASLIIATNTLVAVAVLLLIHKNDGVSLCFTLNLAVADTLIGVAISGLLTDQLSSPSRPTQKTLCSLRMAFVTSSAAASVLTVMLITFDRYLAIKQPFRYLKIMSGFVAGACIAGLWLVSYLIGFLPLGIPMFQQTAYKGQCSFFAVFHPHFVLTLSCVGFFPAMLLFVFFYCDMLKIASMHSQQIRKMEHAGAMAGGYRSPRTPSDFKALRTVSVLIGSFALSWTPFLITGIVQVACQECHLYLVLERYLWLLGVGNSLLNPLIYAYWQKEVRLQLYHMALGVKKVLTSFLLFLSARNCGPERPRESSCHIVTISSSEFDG
# Assay: Agonist activity at CREB-LBD and Gal4-DBD fused recombinant human GPR119 expressed in HEK293 cells at 1 uM by firefly luciferase assay relative to AR231453
# Assay type: functional, cell-based
# Settings: filed as agonist
# In short: (§2)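 HEK293 cells transiently transfected with human GPR119, a Gal4-DBD/CREB-LBD fusion and a Gal4 UAS-driven luciferase reporter, then treated with compound (DMSO vehicle). Firefly luciferase luminescence read. Activation fold = compound/vehicle, expressed as percent of the AR231453 activation fold. EC50 obtained by curve fitting.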
row,Structure (SMILES),Activity [%]
1,CC#CCn1c(N2CCC[C@@H](N)C2)nc2c1c(=O)n(CCCN1CCN(c3noc(-c4ccccc4)n3)CC1)c(=O)n2C,89
2,CC#CCn1c(N2CCC[C@@H](N)C2)nc2c1c(=O)n(CCCN1CCC(n3cc(-c4ccccc4)nn3)CC1)c(=O)n2C,47
3,CC#CCn1c(N2CCC[C@@H](N)C2)nc2c1c(=O)n(CCCN1CCC(c3nc(-c4ccccc4)c[nH]3)CC1)c(=O)n2C,65

# Test system: not listed separately
# Assay: Metabolic stability in Sprague-Dawley rat hepatocytes assessed as parent compound remaining incubated for 30 mins by LC-MS/MS analysis
# Assay type: ADME, cell-based, Hepatocyte
# Settings: read-out: Stabilty
# In short: as §1
row,Structure (SMILES),remaining at 0.5 h [%]
1,CC#CCn1c(N2CCC[C@@H](N)C2)nc2c1c(=O)n(CCCN1CCN(c3noc(-c4ccccc4)n3)CC1)c(=O)n2C,25
2,CC#CCn1c(N2CCC[C@@H](N)C2)nc2c1c(=O)n(CCCN1CCC(n3cc(-c4ccccc4)nn3)CC1)c(=O)n2C,19.7
3,CC#CCn1c(N2CCC[C@@H](N)C2)nc2c1c(=O)n(CCCN1CCC(c3nc(-c4ccccc4)c[nH]3)CC1)c(=O)n2C,21.7

# Target: T2, Glucose-dependent insulinotropic receptor (Homo sapiens, UniProt Q8TDV5)
# T2 sequence (Q8TDV5 whole entry): T1 sequence (whole entry)
# Assay: Agonist activity at CREB-LBD and Gal4-DBD fused recombinant human GPR119 expressed in HEK293 cells by firefly luciferase assay
# Assay type: functional, cell-based
# Settings: not given
# In short: as §2
row,Structure (SMILES),EC50 [nM]
1,CC#CCn1c(N2CCC[C@@H](N)C2)nc2c1c(=O)n(CCCN1CCN(c3noc(-c4ccccc4)n3)CC1)c(=O)n2C,1450
2,CC#CCn1c(N2CCC[C@@H](N)C2)nc2c1c(=O)n(CCCN1CCC(c3nc(-c4ccccc4)c[nH]3)CC1)c(=O)n2C,600

# Target: DPP8/9 (Homo sapiens, UniProt Q6V1X1+Q86TI2)
# Assay: Inhibition of recombinant human DPP8/9 expressed in Rosetta cells at 10 uM using Gly-Pro-p-nitroanilide as substrate incubated for 1 hr relative to control
# Settings: probe Gly-Pro-p-nitroanilide
row,Structure (SMILES),"inhibition at 1 h, 10 µM [%]"
1,CC#CCn1c(N2CCC[C@@H](N)C2)nc2c1c(=O)n(CCCN1CCC(n3cc(-c4ccccc4)nn3)CC1)c(=O)n2C,0
2,CC#CCn1c(N2CCC[C@@H](N)C2)nc2c1c(=O)n(CCCN1CCC(c3nc(-c4ccccc4)c[nH]3)CC1)c(=O)n2C,5.1

# Test system: Vero
# Assay: Cytotoxicity against African green monkey Vero cells incubated for 48 hrs by MTT assay
# Settings: Chlorocebus sabaeus
row,Structure (SMILES),IC50 [µg/mL]
1,CC#CCn1c(N2CCC[C@@H](N)C2)nc2c1c(=O)n(CCCN1CCN(c3noc(-c4ccccc4)n3)CC1)c(=O)n2C,8.7
2,CC#CCn1c(N2CCC[C@@H](N)C2)nc2c1c(=O)n(CCCN1CCC(n3cc(-c4ccccc4)nn3)CC1)c(=O)n2C,25.9
3,CC#CCn1c(N2CCC[C@@H](N)C2)nc2c1c(=O)n(CCCN1CCC(c3nc(-c4ccccc4)c[nH]3)CC1)c(=O)n2C,35.2
